# Results pooled from the literature.
SMILES,organism,assay,test system,setting,measurement,result
N#CC(=Cc1cn(-c2ccccc2)nc1-c1ccccc1)C1=NC(=O)CS1,Klebsiella pneumoniae,"microbial killing, broth dilution",,,MBC,0.25 µg/mL
O=C1C=C(OCc2cn(-c3ccc(F)cc3)nn2)C(=O)c2ccccc21,Klebsiella pneumoniae,"microbial growth, broth dilution",ATCC700603,,IC50,672 µg/mL
O=C1NC(=S)N/C1=C\c1ccc(-c2ccc(N(c3ccccc3)c3ccccc3)cc2)cc1,Streptococcus pneumoniae,"microbial killing, broth dilution",ATCC49619,,MBC,> 1000 µg/mL
Cc1ccc2[nH]ccc2c1,Cryptosporidium parvum,parasite growth,HCT-8,"24 h, intracellular",EC50,405 µM
Fc1ccc(-n2cc(COc3cccc4cccnc34)nn2)cc1,Klebsiella pneumoniae,"microbial growth, broth dilution",ATCC700603,,IC50,1230 µg/mL
O=C(O)CN1C(=O)/C(=C/c2ccc(-c3ccc(N(c4ccccc4)c4ccccc4)cc3)cc2)NC1=S,Streptococcus pneumoniae,"microbial killing, broth dilution",ATCC49619,,MBC,125 µg/mL
O=[N+]([O-])c1ccc(-n2cc(COc3cccc4cccnc34)nn2)cc1,Klebsiella pneumoniae,"microbial growth, broth dilution",ATCC700603,,IC50,554 µg/mL
Cc1c(NN=C2SC(C(C#N)=Cc3ccc(Cl)cc3)=NC2=O)c(=O)n(-c2ccccc2)n1C,Klebsiella pneumoniae,"microbial growth, well diffusion",,100000 µg/mL,inhibition zone,16 mm
C[C@H](CCC(=O)O)[C@H]1CC[C@H]2[C@@H]3CC[C@@H]4C[C@H](O)CC[C@]4(C)[C@H]3CC[C@]12C,Cryptosporidium parvum,"parasite growth, imaging",HCT-8,"100 µM, 24 h, intracellular",activity vs control,45.2%
O=C(O)c1cn(C2CC2)c2cc(N3CCNCC3)c(F)cc2c1=O,Klebsiella pneumoniae,"microbial growth, broth dilution",ATCC700603,,IC50,0.25 µg/mL
O=C1NC(=S)S/C1=C\c1c2ccccc2c(-c2ccc(N(c3ccccc3)c3ccccc3)cc2)c2ccccc12,Streptococcus pneumoniae,"microbial growth, broth dilution",ATCC49619,,MIC,> 1000 µg/mL
CCOC(=O)C=c1[nH]c(=O)c(=Cc2cn(-c3ccccc3)nc2-c2ccc(C)cc2)s1,Klebsiella pneumoniae,"microbial growth, well diffusion",,100000 µg/mL,inhibition zone,13 mm
Cc1ccc(C(C)C)cc1OCc1cn(-c2ccc(F)cc2)nn1,Klebsiella pneumoniae,"microbial growth, broth dilution",ATCC700603,,IC50,211 µg/mL
Cc1ccc2cc[nH]c2c1,Cryptosporidium parvum,parasite growth,HCT-8,"24 h, intracellular",EC50,310 µM
O=C1NC(=S)S/C1=C\c1ccc(-c2ccc(N(c3ccccc3)c3ccccc3)cc2)cc1,Streptococcus pneumoniae,"microbial killing, broth dilution",ATCC49619,,MBC,> 1000 µg/mL
Oc1ccc2cc[nH]c2c1,Cryptosporidium parvum,parasite growth,HCT-8,"24 h, intracellular",EC50,722 µM
COc1ccc(-n2cc(COC3=CC(=O)c4ccccc4C3=O)nn2)cc1,Klebsiella pneumoniae,"microbial growth, broth dilution",ATCC700603,,IC50,137 µg/mL
Cc1c(NC(=O)CC2=NC(=O)CS2)c(=O)n(-c2ccccc2)n1C,Klebsiella pneumoniae,"microbial killing, broth dilution",,,MBC,0.5 µg/mL
NCCCCNCCCN,Cryptosporidium parvum,"parasite growth, imaging",HCT-8,"1 mM, 24 h, intracellular",activity vs control,100%
CC(C)(NC(=O)c1cc2c(Cl)cc(Cl)cc2[nH]1)c1cn(Cc2cccc(Cl)c2)nn1,Cryptosporidium parvum,"parasite growth, imaging",HCT-8,"11 µM, 72 h, intracellular",inhibition,> 60%
O=C1NC(=S)N/C1=C\c1ccc(-c2ccc(N(c3ccccc3)c3ccccc3)cc2)c2ccccc12,Streptococcus pneumoniae,"microbial growth, broth dilution",ATCC49619,,MIC,> 1000 µg/mL
CC(C)(NC(=O)c1cc2c(Cl)cc(Cl)cc2[nH]1)c1cn(Cc2ccccc2Cl)nn1,Cryptosporidium parvum,"parasite growth, imaging",HCT-8,"11 µM, 72 h, intracellular",inhibition,> 60%
Oc1cccc2[nH]ccc12,Cryptosporidium parvum,parasite growth,HCT-8,"24 h, intracellular",EC90,2770 µM
Cc1ccc(-n2cc(COc3cccc4cccnc34)nn2)cc1,Klebsiella pneumoniae,"microbial growth, broth dilution",ATCC700603,,IC50,268 µg/mL
Nc1ncnc2c1ncn2[C@H]1C[C@H](O)[C@@H](COP(=O)(O)O)O1,Cryptosporidium parvum,"parasite growth, imaging",HCT-8,"1 mM, 24 h, intracellular",activity vs control,96.7%
Cc1ccc(S(=O)(=O)Oc2cc(C(C)C)ccc2C)cc1,Klebsiella pneumoniae,"microbial growth, broth dilution",ATCC700603,,IC50,279 µg/mL
